Bioassay records as filed in PubChem.
Hits are enriched below; roughly 5.7% of the tested compounds scored in any of these assays.
T cruzi inh: inhibitors of intracellular T. cruzi growth, primary screen, luminescence, NIH3T3 host cells; hit rate 1.4% among 300,000; AID 1885, 2009; T. cruzi beta-gal in NIH3T3, 90 h; inhibition, % (test concentration not listed);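 active = mean inhibition across valid replicates above about 55%, limit read from the data; inconclusive = mean below that limit but half or more replicates reach it; inactive = mean below it, under half of replicates reach it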;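 note: signal also drops with host cell toxicity which is not excluded here; higher percent means less beta-gal luminescence so fewer parasites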
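Incubation – ≥90 h infection period, 3 h prior cell attachment · System – NIH/3T3 fibroblasts plus reporter T. cruzi · Doses – compound pinned at 50 nL/well, DMSO · Read-out basis – percent inhibition of parasite-derived β-gal signal · Signal – luminescent β-galactosidase signal after 60 min lysis · Also added – 5000 T. cruzi trypomastigotes/well · Medium – Low-serum DMEM with 2% FBS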
CSC inhib: cancer stem cell viability inhibitors, primary screen, luminescence | cancer stem cell-like cells viability | inhibition, % at 7.5 µM | hit rate 1.1% among 300,000 | AID 2717, 2010; in the data active = inhibition above about 75%; inconclusive = no clear call, values can overlap the other calls; tested in HMLE shEcad cells
Beta cell apopt: inhibitors of cytokine-induced beta cell apoptosis, primary screen, luminescence. INS-1E cytokine-induced death, ATP luminescence, 48 h; percent of positive-control rescue, neutral wells zero. protection from apoptosis, % (test concentration not listed). hit rate 0.8% among 300,000. AID 435005, 2010;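 active = Every replicate reaches about 75%, or at least half do and their mean reaches it too, limit read from the data; inconclusive = At least half of replicates reach the limit but their mean does not; inactive = Under half of replicates reach the limit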;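 note: higher means more ATP so stronger rescue from cytokine killing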
SKKanGAS inh: S. pyogenes SKKanGAS growth inhibitors in kanamycin, primary screen, streptokinase expression inhibitor project, SKKanGAS strain, BacTiter-Glo luminescence. AID 1662, 2009. inhibition, % at 7.5 µM. 6 h. hit rate 1.3% among 300,000;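 active = mean replicate score, as percent of positive control median, at least 50; inconclusive = mean below 50 but one replicate at or above 50; inactive = mean and every replicate below 50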;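 note: strain carries kanamycin resistance gene driven by streptokinase promoter and grows in 40 µg/ml kanamycin; loss of luminescence reflects streptokinase promoter inhibition or plain growth inhibition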
Mdm2 MdmX PPI: inhibitors of human Mdm2-MdmX association, primary screen, cell-based, luminescence, split luciferase, SaOS-2, uHTS. Protein Mdm4 (Homo sapiens) + E3 ubiquitin-protein ligase Mdm2 (Homo sapiens), …. SaOS-2 split-luciferase Mdm2/MdmX complementation. inhibition, % at 8 µM. hit rate 3% among 330,000. AID 485346, 2010;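 active = inhibition of at least 50% at 8 µM in the primary screen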
Target sequence (O15151 whole entry, looked up): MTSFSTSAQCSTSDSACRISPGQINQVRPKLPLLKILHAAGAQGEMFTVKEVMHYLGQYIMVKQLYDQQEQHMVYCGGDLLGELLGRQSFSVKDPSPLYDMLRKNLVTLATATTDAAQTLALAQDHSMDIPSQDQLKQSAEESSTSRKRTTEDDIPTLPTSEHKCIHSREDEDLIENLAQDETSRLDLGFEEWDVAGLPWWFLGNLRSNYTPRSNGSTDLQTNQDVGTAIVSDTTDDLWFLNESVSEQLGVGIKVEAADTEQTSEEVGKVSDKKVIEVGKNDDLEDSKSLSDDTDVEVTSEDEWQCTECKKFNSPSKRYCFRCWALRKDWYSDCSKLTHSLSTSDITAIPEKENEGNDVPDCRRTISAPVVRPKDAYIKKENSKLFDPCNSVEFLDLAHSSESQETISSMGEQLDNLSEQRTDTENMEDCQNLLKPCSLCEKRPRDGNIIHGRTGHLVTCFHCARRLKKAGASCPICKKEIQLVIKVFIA
Target sequence (Q00987 whole entry, looked up): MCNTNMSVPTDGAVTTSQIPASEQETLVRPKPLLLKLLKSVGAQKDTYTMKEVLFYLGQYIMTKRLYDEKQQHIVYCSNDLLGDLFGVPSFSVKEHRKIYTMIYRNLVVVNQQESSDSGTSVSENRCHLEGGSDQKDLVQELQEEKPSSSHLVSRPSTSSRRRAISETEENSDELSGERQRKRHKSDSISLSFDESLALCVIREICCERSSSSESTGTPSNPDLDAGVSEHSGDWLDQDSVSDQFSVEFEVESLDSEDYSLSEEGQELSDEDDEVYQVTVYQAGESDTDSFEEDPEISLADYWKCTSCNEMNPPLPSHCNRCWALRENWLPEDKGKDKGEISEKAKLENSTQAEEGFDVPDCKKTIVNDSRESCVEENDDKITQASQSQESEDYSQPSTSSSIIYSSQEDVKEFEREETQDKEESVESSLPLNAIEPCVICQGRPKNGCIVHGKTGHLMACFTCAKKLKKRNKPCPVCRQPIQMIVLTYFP
Calb FLC: C. albicans growth inhibition with fluconazole, primary screen, CaCi-2 strain, Alamar Blue fluorescence; AID 1979, 2009; C. albicans CaCi-2 + fluconazole, 48 h; hit rate 0.57% among 300,000; growth inhibition, % (test concentration not listed);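 active = growth inhibition above about 58% in most replicates, limit read from the data, passing the limit was not always enough; inconclusive = exactly half the replicates above a set limit; inactive = most replicates below a set limit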;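 note: all wells also contain fluconazole at 8 µg/ml as a sub-toxic cotreatment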
Mdm2 MdmX conf: Mdm2-MdmX complex disruptors, retested hits, confirmation, luminescence, single concentration; AID 489028, 2010; hit rate 55% among 10,000; inhibition, % at 8 µM; Mdm2-MdmX binding, luminescent assay; shares compounds with Mdm2 MdmX PPI; in the data active = inhibition above about 40%
FLuc counter: full-length luciferase signal inhibition, confirmation, counter-screen for Mdm2/MdmX interaction inhibitor project, cell-based, single concentration, SaOS-2 | shares compounds with Mdm2 MdmX PPI | AID 504607, 2011 | SaOS-2 full-length luciferase counterscreen, luminescence | hit rate 77% among 6,200 | inhibition, % at 8 µM;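 active = mean inhibition at 8 µM reaching about 37%, which flags the compound as non-specific, limit read from the data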;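 note: p53-null SaOS-2 cells with luciferase driven by a doxycycline-inducible promoter; compound on cells about two nights before reading with doxycycline added after day one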
Numbers stand for hits; - = inactive; ? = inconclusive; . = no result given.

SMILES | T cruzi inh | CSC inhib | Beta cell apopt | SKKanGAS inh | Mdm2 MdmX PPI | Calb FLC | Mdm2 MdmX conf | FLuc counter
N=c1c2c(-c3ccccc3)c(-c3ccccc3)n(Cc3ccco3)c2ncn1Cc1ccco1 | 57 | - | - | - | 98 | ? | 46 | -
COc1ccc(CNCCC(c2ccc(OC(C)C)cc2)C(C)C)cc1OC (stereo not drawn) | 73 | - | 86 | - | 77 | - | 50 | 67
Cc1[nH]c2ccccc2c1/C=N/NC(=O)c1cc(-c2ccncc2)nc2ccccc12 | - | - | - | - | 59.4 | - | 68.8 | 52.1
Cc1cc(N/N=C/c2ccc(Cl)cc2Cl)nc(NCc2ccccc2)n1 | - | ? | . | 92 | 71 | - | - | .
COc1ccc(C(=O)O/N=C(\N)Cc2ccc([N+](=O)[O-])cc2)c(OC)c1 | - | - | - | - | 86.4 | - | 67.8 | 90.3
CSc1sccc1/C=C(/C#N)C(=O)c1ccco1 | - | - | - | - | - | - | . | .
Cc1cc(C)c2ccc(NN)nc2c1O | - | - | - | 68 | 59 | - | 41 | 47
Nc1nccc(-c2ccc(-n3cnc4ccccc43)cc2)n1 | - | . | - | - | 70 | - | 56 | -
CN(CC(=O)NCCCN1CCOCC1)S(=O)(=O)c1ccc(Cl)cc1 | . | - | - | . | - | . | . | .
O=C(N/N=C/c1ccc(O)cc1)c1[nH]c2ccc(Br)cc2c1-c1ccccc1 | - | - | - | ? | 67 | - | 56 | 92
Cc1ccc(S(=O)(=O)Nc2nc(-c3ccccc3)cs2)cc1 | - | - | - | - | - | - | . | .
Cc1cc(/C=C\c2ccc3cc(N(C)C)ccc3[n+]2C)c(C)n1-c1ccccc1 | . | 88 | . | . | 100 | . | 92 | -
CN1CN=C(NS(=O)(=O)c2ccc([N+](=O)[O-])cc2)NC1 | - | - | - | - | - | - | . | .
COc1ccc(-c2oc3c(OC)c(OC)c(OC)c(O)c3c(=O)c2OC)cc1OC | - | - | - | - | 79 | - | 87 | 47
CCCNC(=O)c1ccc(N2CCC3(CC2)CC(c2cccc(Br)c2)=NO3)c(NC(=O)c2ccc(Cl)c([N+](=O)[O-])c2)c1 | - | - | - | - | 61 | - | - | .
CCN1C(=O)C(=Cc2cccc(OC)c2Oc2ccc([N+](=O)[O-])cc2[N+](=O)[O-])SC1=S | - | 77.2 | 98.8 | - | 100.3 | - | 95.5 | -
C=CCOc1ccccc1C(=O)/C=C1/C(=O)Nc2ccccc21 | - | - | - | - | 78 | - | - | .
Nc1ccc(N=Nc2ccccc2O)c(N)c1 | - | - | - | - | - | - | . | .
Oc1ccc(/C=N/Nc2ccc(C(F)(F)F)cn2)cc1 | - | - | - | - | - | - | . | .
CN1C(=O)N(CC(=O)N2CCN(S(=O)(=O)c3ccc4c(c3)CCC4)CC2)C(=O)C12CCCCC2 | . | . | . | . | - | . | . | .
NS(=O)(=O)c1ccc(CCNC(=O)c2ccc(C#CC3(O)CCCCC3)cc2)cc1 | - | - | - | - | 70 | - | 68 | 72
CC(C)N1CCC(=NNC(=O)c2cccs2)CC1 | - | - | - | - | - | - | . | .
N#CCCN(C(=O)COC(=O)c1nc(Cl)ccc1Cl)c1ccccc1 | - | - | - | - | - | - | . | .
COc1ccccc1N1CCN(Cc2ccc(O)c3ncccc23)CC1 | - | . | 139 | - | 77 | - | 67 | -
Cc1ccc(-c2nnn(CC(=O)N(CC(=O)NC3CCCC3)c3ccc(F)c(Cl)c3)n2)o1 | - | . | - | - | 59.6 | - | - | .
SMILES | T cruzi inh | CSC inhib | Beta cell apopt | SKKanGAS inh | Mdm2 MdmX PPI | Calb FLC | Mdm2 MdmX conf | FLuc counter
O=C(Nc1nc(-c2ccccc2)c(C(=O)c2ccccc2)s1)c1ccc(S(=O)(=O)N2CCCC2)cc1 | - | - | - | - | - | - | . | .
O=C(Nc1ccc(F)c(Cl)c1)C1CC2CCC1C2 (stereo not drawn) | - | . | . | - | - | - | . | .
O=C(CN1CCCCC1)Nc1ccc(NC(=O)c2ccc(Cl)cc2)cc1Cl | - | - | - | - | 57 | ? | - | .
CS(=O)(=O)c1ccc(C(=O)OCC(=O)NC(=O)C2COc3ccccc3O2)cc1[N+](=O)[O-] (stereo not drawn) | . | - | - | . | 51 | . | - | .
Cc1nnc2ccc(-c3cccc(NS(=O)(=O)c4ccccc4[N+](=O)[O-])c3)nn12 | - | - | - | - | 56.2 | - | 54.6 | 82.0
CC(=O)n1cc([C@H]2C=C(C(=O)Nc3ccccc3)O[C@@H](OCc3ccc(CO)cc3)C2)c2ccccc21 | - | - | - | - | 73 | - | - | 71
COC(=O)c1[nH]c2cc(OC)c(OC)cc2c1/C=N/Nc1ccccc1 | - | - | - | - | 79 | - | - | 85
CC1Cc2ccccc2N1C(=O)CSc1nc2c(c(=O)n(C)c(=O)n2C)n1Cc1ccc(F)cc1 (stereo not drawn) | - | - | - | - | 71.7 | - | 47.1 | 71.5
Cc1cc(Cl)c(C)c(S(=O)(=O)Oc2ccccc2NC(=O)CCC(=O)O)c1Cl | . | - | - | . | - | . | . | .
CCOc1ccc(/C=N/NC(=O)COc2ccccc2-c2ccccc2)cc1 | - | 77.8 | - | - | 50.9 | - | 44.0 | 51.5
Cc1c(Cl)cccc1NC(=S)NNc1ncc(C(F)(F)F)cc1Cl | - | - | - | - | 64.2 | - | 71.5 | 42.2
CCCCn1c(NC(=S)Nc2ccccc2)nc2ccccc21 | - | . | - | - | 58 | - | - | 94
CC(=O)c1c(C)[nH]c(C(=O)OCC(=O)N2CCc3ccccc3C2)c1C | . | . | - | . | - | . | . | .
O=C(NCCO)/C(=C/c1cccc([N+](=O)[O-])c1)NC(=O)c1ccco1 | - | - | - | - | - | - | . | .
CCn1c(=O)n(CC)c2cc(N3CCCC3)c(NC(=O)c3cc(Br)ccc3OC)cc21 | 64 | - | - | 65 | 75 | - | - | .
C=C(C(=O)c1ccccc1)C(c1ccccc1)C(C)C(=O)c1ccccc1 (stereo not drawn) | - | 111 | . | - | 92 | - | 63 | 44
O=C(c1ccc(Cl)cc1)C(Cn1cncn1)C(Sc1ccccc1)c1ccccc1 (stereo not drawn) | - | - | - | - | - | - | . | .
O=C(CCl)N1CCN(S(=O)(=O)c2ccc3c(c2)CCC3)CC1 | . | . | - | . | 63.8 | . | - | .
Cc1cc(C)c(S(=O)(=O)Nc2ncccc2C)c(C)c1 | - | - | - | - | - | - | . | .
